Compounds with a hit are over-represented: about 0.55% of the library has one in this group of screens.
zfTRPN1 agonist – zebrafish TRPN1 (NompC) channel agonism | actives 0.18% (n = 220,000) | AID 1424 | activation, % at 3 µM | HEK293 zebrafish TRPN1-YFP, Fluo-8 calcium fluorescence; 100% = response to 87 µM carbachol;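 active means activation above its plate's cutoff, the mean activation of test wells on that plate plus 3 SD, cut at about 19% in these data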
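Material: zebrafish TRPN1-YFP in HEK293 cells; Doses: single test compound dose, 3 µM nominal, 0.3% DMSO; Timing: dye loading 1 h at 37 °C, then 30 min room temperature; Technique: intracellular calcium fluorescence with Fluo-8; Benchmarks: high carbachol 87 µM, low DMSO alone.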
OXTR potentiate – potentiators of human oxytocin receptor. activation, % at 3 µM. CHO-OTR cells, Fluo-8 calcium fluorescence, potentiator mode; 0% = oxytocin EC15, 100% = EC100. P30559. actives 0.061% (n = 320,000);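 active means activation above that plate's cutoff, the mean activation of tested compounds plus 3 SD, cut at about 6.6% in these data, passing the limit was not always enough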
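Assay system: CHO cell line stably expressing human OTR. Reagent: EC15 oxytocin agonist. Dosing: single dose, 3.0 µM nominal final compound concentration. Timing: compound 6 min at room temperature before oxytocin, 100 s read. Signal: kinetic Fluo-8 calcium fluorescence. Controls: oxytocin EC15 low and EC100 high.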
V1R ag counter – activates human V1a receptor in oxytocin agonist counter-screen. P37288. actives 0.25% (n = 320,000). CHO-V1R cells, Fluo-8 calcium fluorescence, agonist mode; 0% DMSO, 100% 3 nM vasopressin. activation, % at 3 µM;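 active means activation above the mean activation of all tested compounds plus 3 SD, per screening run, cut at about 20% in these data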;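 further: signal is peak over basal fluorescence ratio across a 100 second FLIPR read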
Target sequence (P37288 whole entry, looked up): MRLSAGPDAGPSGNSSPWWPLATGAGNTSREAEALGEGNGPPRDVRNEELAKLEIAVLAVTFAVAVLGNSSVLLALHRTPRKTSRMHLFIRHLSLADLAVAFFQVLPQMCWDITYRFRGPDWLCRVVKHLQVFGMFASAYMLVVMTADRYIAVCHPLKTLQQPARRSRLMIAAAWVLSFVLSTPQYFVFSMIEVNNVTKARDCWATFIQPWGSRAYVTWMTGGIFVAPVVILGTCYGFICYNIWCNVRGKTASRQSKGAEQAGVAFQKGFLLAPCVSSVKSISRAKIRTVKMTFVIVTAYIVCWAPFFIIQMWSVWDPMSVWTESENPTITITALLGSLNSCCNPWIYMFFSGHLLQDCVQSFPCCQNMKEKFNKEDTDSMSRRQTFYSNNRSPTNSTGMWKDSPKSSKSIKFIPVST
TRPML3 ag – human mucolipin-3 channel agonism; HEK293 TRPML3-YFP, Fluo-8 calcium fluorescence; 100% = the carbachol control signal; activation, % at 3 µM; actives 0.29% (n = 220,000);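 active means activation above its plate's cutoff, the mean activation of the plate's test wells plus 3 SD, cut at about 12% in these data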
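Test system: HEK293 cells stably carrying human TRPML3-YFP; Doses: single dose, 3 µM final nominal compound, 0.3% DMSO final; Schedule: dye loading 1 h 37 °C then 30 min ambient, 125 s read; Technique: Fluo-8 calcium fluorescence; Benchmarks: high control carbachol 87 µM, low control DMSO.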
OXTR ag – activates the human oxytocin receptor. P30559. CHO-OTR cells, Fluo-8 calcium fluorescence; normalized: DMSO 0%, oxytocin 100%. activation, % at 3 µM. actives 0.32% (n = 320,000);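 active means activation above the mean of all tested compounds plus 3 SD, cutoff set per screening run, cut at about 20% in these data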;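 further: peak over basal fluorescence ratio from a 100 s FLIPR kinetic read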
OXTR pot confirm – human OXTR potentiation, confirmation; 180 tested, under 10 active; AID 434985; shares compounds with OXTR potentiate; activation, % at 3 µM; CHO-OTR cells, Fluo-8 calcium fluorescence; scaled from low-dose to maximal oxytocin;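 active means mean percent activation over triplicates above a cutoff set from solvent-only control plates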;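 further: compounds tested in the presence of an EC15 dose of oxytocin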
Hits are given with their value; i = inactive; nt = no result shown.

SMILES | zfTRPN1 agonist | OXTR potentiate | V1R ag counter | TRPML3 ag | OXTR ag | OXTR pot confirm
COC(=O)c1cc(C(=O)Nc2cccc(C)n2)cc([N+](=O)[O-])c1 | i | 9.1 | i | i | i | i
CCOC(=O)N1CCN(C(=O)C2CCN(C(=O)Nc3ccccc3)CC2)CC1 | nt | 11 | i | nt | i | i
Cc1ccccc1-c1nc(CN(C)C(C)c2ccon2)c(C)o1 (configuration not stated) | i | 13 | i | i | i | i
CCOC(=O)C1CN(S(=O)(=O)c2ccccc2)CCN1S(=O)(=O)c1ccccc1 (configuration not stated) | i | i | i | i | i | nt
CCN(CC)CCNc1ncnc2c1[nH]c1ccc(OC)cc12 | i | i | i | i | i | nt
CCOC(=O)c1nc(C)n(-c2ccc(Cl)cc2)n1 | i | 9.9 | i | i | i | i
CC(=O)NC1=NN(C(C)=O)C(C)(CCS(=O)(=O)c2ccc(Br)cc2)S1 (configuration not stated) | i | 13 | i | i | i | i
CCCCn1c(N)c(N(CCOC)C(=O)c2c(C)noc2C)c(=O)[nH]c1=O | nt | i | i | nt | i | nt
COc1ccc(OCC(O)Cn2c(=N)n(Cc3ccccc3)c3ccccc32)cc1 (configuration not stated) | i | i | i | i | i | nt
COc1ccc(CNc2nc3ccccc3n2C)c(OC)c1 | i | i | i | i | i | nt
O=S(=O)(CCC1CCCCN1)c1ccccc1 (configuration not stated) | nt | i | i | nt | i | nt
Cc1ccc2c(CC(=O)NCCc3ccc(S(N)(=O)=O)cc3)coc2c1 | i | 9.3 | i | i | i | i
CCN(C(=O)C1CCN(S(=O)(=O)c2ccc3c(c2)oc(=O)n3C)CC1)c1cccc(C)c1 | i | i | i | i | i | nt
COc1ccc(C2C(C(=O)c3ccco3)=C(O)C(=O)N2c2nnc(C)s2)cc1 (configuration not stated) | i | i | i | i | i | nt
CN1CCN(C2Cc3ccccc3Sc3ccc(Cl)cc32)CC1 (configuration not stated) | nt | i | i | nt | i | nt
COc1cccc(OC)c1C(=O)Nn1c(C2CCC2)nc2ccccc2c1=O | i | i | i | i | i | nt
CC(SCc1ccccc1)C(=O)Nc1ccc(F)cc1 (configuration not stated) | i | i | i | i | i | nt
O=C(CCCSc1nc2ccccc2[nH]1)NCc1ccccc1 | i | 12 | i | i | i | i
CC(=O)c1cc(CN2CCN(C(C)C)C(CCO)C2)cs1 (configuration not stated) | i | 12 | i | i | i | i
Cn1c(SCC(=O)N2CCCCC2)nc2cccnc21 | i | i | i | i | i | nt
COC(=O)Cn1c(=NC(=O)CSCC(=O)NC2CCCCC2)sc2cc(OC)ccc21 | i | 17 | i | i | i | i
O=C(NC1CCCCCC1)C(=S)NCCc1ccccc1 | i | i | i | i | i | nt
COc1ccc2nc(NC(=O)CSc3nc(SC)ns3)sc2c1 | i | i | i | i | i | nt
O=C(OC(C(=O)NCc1ccccc1)c1ccccc1)c1ccco1 (configuration not stated) | nt | 14 | i | nt | i | i
Cc1cc(C)nc(/N=C(\N)Nc2ccc(S(=O)(=O)O)cc2)n1 | i | nt | nt | i | nt | nt
SMILES | zfTRPN1 agonist | OXTR potentiate | V1R ag counter | TRPML3 ag | OXTR ag | OXTR pot confirm
Cc1cccc(CSC(=N)N)c1 | i | i | i | i | i | nt
O=C(NC1CCCCC1)C1CCN(S(=O)(=O)c2cccc3cccnc23)CC1 | i | 14 | i | i | i | i
CCN1CCN(C(=O)C2CCN(C(=O)Nc3ccccc3)CC2)CC1 | nt | i | i | nt | i | nt
Cc1ccccc1-c1nnc(SCC(=O)Nc2c(C)n(C)n(-c3ccccc3)c2=O)o1 | i | 11 | i | i | i | i
COc1ccc(C(C)NC(=S)NCc2ccc(F)cc2)cc1 (configuration not stated) | nt | i | i | nt | i | nt
COc1ccc(-c2nnc(Nc3ccc(OC)c(C(=O)N4CCCCC4)c3)c3ccccc23)cc1 | i | 13 | i | i | i | i
Cc1sc(NC(=O)CS(=O)(=O)c2ccccc2)c(C(N)=O)c1C | nt | 8.1 | i | nt | i | i
CC(C)CN(C(=O)CSc1nnc2ccccn12)C1CCS(=O)(=O)C1 (configuration not stated) | nt | 15 | i | nt | i | i
O=C1/C(=C/c2ccc(O)c(O)c2)SC(=S)N1Nc1ccccc1 | i | nt | nt | i | nt | nt
CN(C)c1ccc(CNC(=O)C2CCN(S(=O)(=O)c3ccc4c(c3)CCC(=O)N4)CC2)cc1 | i | 11 | i | i | i | i
COc1ccc(CNC(=O)C(=O)NCC2OCCCN2S(=O)(=O)c2cccs2)cc1 (configuration not stated) | nt | i | i | nt | i | nt
O=C(NCCCN1CCOCC1)C1CC(=O)N(CCc2ccccc2)C1 (configuration not stated) | i | 12 | i | i | i | i
C/C(=N/NC(=O)c1ccc2nc[nH]c2c1)c1cccs1 | i | i | i | i | i | nt
COc1ccc(/C=C/C(=O)OCC(=O)NC2CC2)c(OC)c1 | nt | i | i | nt | i | nt
CCN(CC)S(=O)(=O)c1ccc(C)c(NC(=O)c2cc(C)oc2C)c1 | i | 13 | i | i | i | i
CN(C)CC(O)COC(c1ccccc1)c1ccccc1 (configuration not stated) | i | 11 | i | i | i | i
CCC(=O)Nn1c(C2CCC2)nc2ccccc2c1=O | nt | 13 | i | nt | i | i
COc1ccc2nc(NC(=O)CSc3nnc(C)s3)sc2c1 | i | 10 | i | i | i | i
CCC(Oc1cc(Cl)ccc1Cl)C(=O)NNC(=O)CCC(=O)O (configuration not stated) | i | i | i | i | i | nt
CCOC(=O)Cc1csc(NC(=O)COc2ccc(N(C)S(=O)(=O)c3ccc(C)cc3)cc2)n1 | i | i | i | i | i | nt
COc1ccc(CNC(=O)[C@H](C)NC(=O)C2CC(=O)N(c3ccc4c(c3)OCO4)C2)cc1 (some centres not stated) | nt | 14 | i | nt | i | i
CC(=O)c1sc2nsc(SCCN3CCCCC3)c2c1N | i | i | i | i | i | nt
Cc1cccc(Cc2cnc(N3C(=N)SC(C)C3=O)s2)c1 (configuration not stated) | i | i | i | i | i | nt
CCCC(=O)Nc1cc(S(=O)(=O)N2CCOCC2)ccc1N1CCCCC1 | nt | 13 | i | nt | i | i
O=C(NCCc1ccccc1)NC1CCCCC1 | i | 12 | i | i | i | i
COc1ccc(S(=O)(=O)N(C)c2ccc(C(=O)NCC3CCCO3)cc2)cc1OC (configuration not stated) | nt | 14 | i | nt | i | i
